Experimental data from the EternaBench riboswitch data.

Test system: MS2 coat protein
Assay: apparent Kd, MS2 coat protein; higher = weaker binding; RNA-MaP array; FMN 200 µM where present
Summary of the method: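 The apparent Kd is reported as the median of filtered per-cluster binding-curve fits. To get these curves, designs transcribed by stalled E. coli RNA polymerase on Illumina sequencing-chip clusters were titrated with SNAP-549-labelled MS2 coat protein from 0.7 or 1.5 nM, doubling to 3 µM. Titrations were run without and then with constant ligand in 100 mM Tris-HCl pH 7.5, 80 mM KCl, 4 mM MgCl2, BSA, DTT, yeast tRNA and Tween-20, and green signal was normalised to red-channel RNA signal and control-cluster median Fmax.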

[1] = designed as: ON switch for flavin mononucleotide, no ligand
[2] = ligand present: flavin mononucleotide, designed as: ON switch for flavin mononucleotide
[3] = designed as: OFF switch for flavin mononucleotide, no ligand
[4] = ligand present: flavin mononucleotide, designed as: OFF switch for flavin mononucleotide

Sequence	apparent Kd [1] [nM]	apparent Kd [2] [nM]	apparent Kd [3] [nM]	apparent Kd [4] [nM]
UUAUUACAUGAGGAUCACCCAUGUUUAGUGGUGACAGGAUAUACGAAAAAAAAAAAAAAAGUAGAAGGGUCUUAUU	503	742	–	–
UUAUUAUAUGUAGGAUAUGCAUAUUGUUGUUAUGCAGAAGGACAUGAGGAUCACCCAUGUAUAUUAUUGUUAUAUAUUAUAUAU	–	–	23.4	36.7
UUAUUAUAUGUAGGAUAUGCGUAUUAUUGUUAUGCAGAAGGACAUGAGGAUCACCCAUGUAUAUUAUUGUUGUAUAUUAUAUAU	–	–	23.5	43
UUAUUAUGUGUAGGAUAUGCAUAUUACUAUUAUGCAGAAGGACAUGAGGAUCACCCAUGUAUAUUAUUAUUAUAUAUUAUAUAU	–	–	14.9	22.4
UUAUUGGGACAGAAGGGCAUUUACAUGAGGAUCACCCAUGUUCAUCAUUGCAGGAUAUGUAUUACAUGAGGAUCAUCUAUGUUA	259	36.9	–	–
UUCAAAUUCGUAGGAUAUGUAUAAAUUAUCUACAUGAGGAUCACCCAUGUUUUCAUUUUAAAUUGACAGAAGGACGUAAUCUUA	16.4	7.87	–	–
UUCAACGAUGAAGGAUAUGUAUAAACAUGAGGACAUGAGGAUCACCCAUGUUGAUCACCCAUGUAGCAGAAGGUCAACAUGAGG	360	142	–	–
UUCAAGGGUUGAGGAUAUCCCGGUUGUGUCCUCAUCCGCCAAGGUACAUGAGGAUCACCCAUGUGGGAGAAGGCAAUACUAGAG	–	–	130	182
UUCAGCUCGUCAGGAUAUACGUCACUGCGUCAGCAGUGUGGUAAGAUCACAUGAGGAUCACCCAUGUAGAAGGGACGAGCUGAU	–	–	13.7	235
UUCAUCGAUGAAGGAUAUCUAUGUCCAACAUGAGGAUCACCCAUGUUGAGGAUUACCUAUGUGUAGGAGAAGGUCAAUAUAACU	7.02	6.28	–	–
UUCCUACAUGAGGAUCACCCAUGUGAGGAUAUGCAUCGUAUUAUUCUCGUAUGUAGUAGCAGAAGGCGCAUUGG	–	–	25.9	89.6
UUCCUGUCAGGAUAUGACUAGAUGCACGAAAGUGUGUUUACUUAGAAGGGACAUGAGGAUCACCCAUGUAGUCC	–	–	35.9	33.3
UUCGGUGAAGGAUAUAGGGCUCGGUACAUGAGGAUCACCCAUGUUGCUUUAUGUUCCACCCUAGAAGGUUAUCACC	–	–	417	370
UUCGUGCAGCUUUGCUGUACGCGUACAUGAGGAUCACCCAUGUAGGAUAUAGUAGGCAAAGCUUACUAGAAGGAUAUAGUGAUC	–	–	47.6	47.3
UUGAACAUAGGAUAUAGUUGUUUGUACAUGAGGAUCACCCAUGUUAUGUAUGUUUUGUUUCUAGAAGGAUGUUGAU	–	–	37.7	32.3
UUGAACGUCGUAGGAUAUGUAGGAUAUUCCUACAUGAGGAUCACCCAUGUUGACAUGGAAGAAGGACAGAAGGACGAUGUCCAU	567	7.77	–	–
UUGAAGAAUUAAGGAUAUUGAUUACAUAUGUUAAACAUGAGGAUCACCCAUGUGGGUUGCGGUAUCGAGAAGGUAAAUUAAUAG	115	107	–	–
UUGAAGCUCACAGGAUAUCAGUAUGCACGAUCUAGCGCAUUAAUGAACUGCUGAGAAGGGUGAGACAUGAGGAUCACCCAUGUA	593	209	–	–
UUGAAGUCAUCAGGAUAUAGUAUUAAAGACAUUUAUUUUUUCAUACAUGAGGAUCACCCAUGUCGCUAGAAGGGAUUAUAGAUU	–	–	51.8	49.2
UUGAGGUCAGGAUAUGCAUGGCGGGACUUGCGUCGUGGCGUGCAGAAGGGACAUGAGGAUCACCCAUGUGGAGC	–	–	75.2	211
UUGCAGUGCGGGUAGGAUAUGUAGGGUGGUACAUGAGGAUCACCCAUGUGUCCACCCUUCGACCGGCAGAAGGGCCUAUCACUGC	17.1	15.6	–	–
UUGCCACAUGAGGAUCACCCAUGUGAGGAUAUGGCCUGUUUGGCGUGAGCUGGUUCUGUCAGAAGGCGCGUGGG	–	–	45.9	51.3
UUGCCACAUGAGGAUCACCCAUGUGAGGAUAUGGCCUGUUUGGCGUGUGCUGGUUCUGUCAGAAGGCGCGUGGG	–	–	31.6	36.5
UUGCGCUGUCGAGAGGAUAUGCGGUGUUGGACAUGAGGAUCACCCAUGUUAGCGAUAGCUUUACGGUAGAAGGCUCUUCAGCUGC	138	56.9	–	–
UUGGACGUCGCAGGAUAUGUAGGAUAUUCCUACAUGAGGAUCACCCAUGUUGACAUGGAAGAAGGACAGAAGGACGAUGUCCAU	693	9.15	–	–
UUGGACGUCGUAGGAUAUGUAGGAUAUUCCUACAUGAGGAUCACCCAUGUUGACAGGGAAGAAGGACAGAAGGACGAUGUCCAU	17	4.01	–	–
UUGGACGUCGUAGGAUAUGUAGGAUAUUCCUACAUGAGGAUCACCCAUGUUGACAUGGAAGAAGGACACAAGGACGAUGUCCAU	664	15.8	–	–
UUGGACGUCGUAGGAUAUGUAGGAUAUUCCUACAUGAGGAUCACCCAUGUUGACAUGGAAGAAGGAUAGAAGGACGAUGUCCAU	624	81.5	–	–

Sequence	apparent Kd [1] [nM]	apparent Kd [2] [nM]	apparent Kd [3] [nM]	apparent Kd [4] [nM]
UUGGACGUCGUAGGAUAUGUAGGAUAUUCCUACAUGAGGAUCACCCAUGUUGAUAUGGAAGAAGGACAGAAGGACGAUGUCCAU	31.8	4.64	–	–
UUGGACGUCGUAGGAUAUGUAGGAUGUUCCUACAUGAGGAUCACCCAUGUUGACAUGGAAGAAGGACAGAAGGACGAUGUCCAU	547	27	–	–
UUGGACGUCGUAUGAUAUGUAGGAUAUUCCUACAUGAGGAUCACCCAUGUUGACAUGGAAGAAGGACAGAAGGACGAUGUCCAU	192	6.74	–	–
UUGGACUACGUAGGAUAUGUAGGAUUUUCCUACAUGAGGAUCACCCAUGUUAGCAUGGAAGAAGGACAGAAGGACGUGGUCCAU	782	79.3	–	–
UUGGAGUACGUAGGAUAUGUAGGAUAUUCCUACAUGAGGAUCACCCAUGUAAGCAUGGAAGAAGGACAGAAGGACGUGCUCCAU	223	14.9	–	–
UUGUAGUACGUAGGAUAUCAUUGAGGGUCACCCUGAGAAGGACGUGAGGACAUGAGGAUCACCCAUGUGGAUCACCCAUGUCAU	–	–	282	549
UUGUAGUGCGUAGGAUAUCAUUGAGGGUCACCCUGAGAAGGACGUGAGGACAUGAGGAUCACCCAUGUGGAUCACCCAUGUCAU	–	–	305	462
UUGUUGUGUGGAGGAUAUACACUAAUUGUUAGCGUAGAAGGCCACAUGAGGAUCACCCAUGUCCGGGUUACUGCCUAAGGAGUG	–	–	548	99.5
UUGUUUCGUCAUUAACAUGAGGAUCACCCAUGUAAAGAACCAGAGGAUAUGCAUGUUUGAUUGUAGCAGAAGGCUGAUUGUUGU	35.8	33.4	–	–
UUGUUUUGAAAUUAACAUGAGGAUCACCCAUGUCUUGACACAGAGGAUAUACAUGAAUGUAGGUAGUAGAAGGCUGUUUAGUGU	79.5	60	–	–
UUUAAUUUAAUUAAGAUCACAUGAGGAUCACCCAUGUAAUUAUAGGAUAUCAGCUCGUUUAGAGCUGAGAAGGAUAAUUACAUA	–	–	78.9	53.4
UUUACAUGAGGAUCACCCAUGUAUAGAACGGUUCAUUAAAGUGAGGAUAUACGAAAUUUAAAAUCGUAGAAGGCACUGGGUACA	17	19.1	–	–
UUUACUAACGAAGGAUAUGGUUACAUGAGGAUCACCCAUGUAUGUAUAUUGAUCUAGUAUUUUAACCAGAAGGUCGUGAUUUUU	–	–	31.6	45.3
UUUAUAUAGUAAGGAUAUGUAUUAUUUUUUUCAACAGAAGGUACUGACAUGAGGAUCACCCAUGUUUUAGUGUGGGCAUGUAGU	–	–	384	450
UUUAUAUUCAGAGGAUAUUAAUGUAGUAUAAUAUAAGAAGGCUGUUUGUUUUGUAAAGUUAUUAUACAUGAGGAUCACCCAUGU	18.4	15.5	–	–
UUUAUAUUCAGAGGAUAUUAAUGUUGUAUAAUAUAAGAAGGCUGUUUGUUUUGUAAAGUUAUUAUACAUGAGGAUCACCCAUGU	20.6	16.9	–	–
UUUAUUAAUUAGAAGGCUUGAUGAAUUACAAUAGACAUGAGGAUCACCCAUGUGUAUUCAUGUCAAGAGGAUAUAGUCAUAUAU	11.3	6.38	–	–
UUUCAGCUCACAUGAGGAUCACCCAUGUCGGUUCGCCCGGACAGAAGGCACCCAUGACAAUGCGGUGAGGAUAUGUCAGCAAGG	193	19.3	–	–
UUUCCGCGAGGAUAUGCGGGUUGUGCUUUUCAUUUCUUACAACAUGAGGAUCACCCAUGUAGAAGGUGCUUCUU	–	–	174	156
UUUCCGCGAGGAUAUGCGGGUUGUGCUUUUCAUUUUUUAUAACAUGAGGAUCACCCAUGUAGAAGGUGCUUCUG	–	–	78.7	71.6
UUUCCUUGUGUGAGGAUAUACUUGUUUGUGUUUUUGUAGAAGGCACAUGAGGAUCACCCAUGUACUCUUUCCUG	–	–	35.1	54.3
UUUGUACAUGAGGAUCACCCAUGUCAGGAUAUGUCAUCGCCGUCCGACGGCCGGCGUCACAGAAGGGACAUGCA	–	–	27.8	78.1
UUUGUGUCAGGAUAUGAGUCGUAGAACAAUAGUACUACGUCUCAGAAGGGACAUGAGGAUCACCCAUGUGCCUC	–	–	35.4	281
UUUGUUUUGCAAGGAUAUGUUUAAUUUUAGUUUCCUUACACAUGAGGAUCACCCAUGUUAUACUUACAGAAGGUGCGUAAUUUG	–	–	149	136
UUUGUUUUGGUAGGAUAUACUUUUAAUUUCUCUUUCCUUACAUGAGGAUCACCCAUGUUUACAUUGUAGAAGGACCACUUUGUU	–	–	21.8	19.2
UUUUAACAUGAGGAUCACCCAUGUGAGGAUAUCGAAAUUUAUAUUAAUAUUAUUAUUUCGAGAAGGCACAUUUU	–	–	136	137
UUUUAACAUGAGGAUCACCCAUGUGAGGAUAUCGAAAUUUAUAUUUAUAUUAAUUAUACGAGAAGGCACAUUUU	–	–	79.2	104
